pEC50, pIC50: −log10 of the molar value. Values after ≈ are worked out from the molar mass of the structure shown. Values belong to the molecule of their own block, whether it stands above or below them. Active and inactive are the calls of the source. The calls are words filed in the database; no cut-off is given here.
Key:
[1] = target: T1, Scavenger receptor class B member 1 (Mus musculus, UniProt Q61009); experiment: (§1) Inhibition of mouse SR-B1 overexpressed in CHO cells assessed as inhibition of [3H]cholesteryl ester uptake into cells after 2 to 3 hrs by liquid scintillation counting; type: cell-based
T1 sequence (Q61009 whole entry): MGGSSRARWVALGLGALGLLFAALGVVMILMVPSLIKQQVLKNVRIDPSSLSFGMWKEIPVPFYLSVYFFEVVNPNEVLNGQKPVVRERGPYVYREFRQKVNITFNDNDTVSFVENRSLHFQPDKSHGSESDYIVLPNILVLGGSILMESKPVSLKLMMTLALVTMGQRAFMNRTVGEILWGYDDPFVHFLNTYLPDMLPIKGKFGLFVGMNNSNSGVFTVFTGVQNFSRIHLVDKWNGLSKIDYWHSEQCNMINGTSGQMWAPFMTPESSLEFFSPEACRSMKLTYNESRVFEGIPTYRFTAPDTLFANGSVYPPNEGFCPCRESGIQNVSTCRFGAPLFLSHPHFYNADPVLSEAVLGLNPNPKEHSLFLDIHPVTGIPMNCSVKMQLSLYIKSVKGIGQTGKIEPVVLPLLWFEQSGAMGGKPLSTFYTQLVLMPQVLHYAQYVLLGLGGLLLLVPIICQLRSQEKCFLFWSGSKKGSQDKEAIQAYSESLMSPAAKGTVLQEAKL
Method in brief: (§2)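 IdlA[mSR-BI] cells exposed to HDL carrying [³H]-labeled cholesteryl oleate ester; cellular uptake of [³H]CE measured across a compound dilution series, IC₅₀ from dose-response curve.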

[2] = Aqueous solubility of the compound in PBS at pH 7.4 with 1 % DMSO after 24 hrs by UPLC-MS analysis; type: physicochemical; conditions: for solubility at 24 h: PBS with 1% DMSO, pH 7.4; for solubility: buffer, pH 7.4, 24 h
[3] = target: T2, Scavenger receptor class B member 1 (Mus musculus) (UniProt Q61009); experiment: Inhibition of mouse SR-B1 overexpressed in CHO cells assessed as inhibition of receptor-mediated Alexa-594-labeled transferrin endocytosis up to 35 uM; type: cell-based
T2 sequence (whole entry): T1 sequence (Q61009 whole entry)
Method in brief: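 Receptor-mediated endocytosis in IdlA[mSR-BI] cells followed by uptake of Alexa-594-labeled transferrin, compound tested at concentrations up to 35 μM.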

[4] = Plasma protein binding in mouse at 5 uM after 5 hrs by equilibrium dialysis; type: ADME, cell-free; conditions: read-out: PPB (converted)
Method in brief: (§3)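 Fraction bound to plasma proteins measured separately in human and mouse plasma.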

[5] = Stability in mouse liver microsomes assessed as compound remaining at 1 uM after 1 hr by UHPLC-MS analysis; type: ADME; conditions: read-out: Stability
Method in brief: (§4)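 Compound incubated 1 h with mouse or human liver microsomes; percent parent remaining determined.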

[6] = Stability in human plasma assessed as compound remaining at 5 uM after 5 hrs by UPLC-MS analysis; type: ADME, cell-free; conditions: read-out: Stability
Method in brief: (§5)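 Compound incubated 5 h in human or mouse plasma; percent parent remaining determined.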

[7] = target: T1, Scavenger receptor class B member 1; experiment: Activity at mouse SR-B1 overexpressed in CHO cells assessed as enhancement of binding of ALexa-488-labeled HDL particles to cells after 3 hrs
CHO = experiment: Cytotoxicity against CHO cells after 24 hrs by CellTiterGlo assay; type: cell-based, Cricetulus griseus; conditions: chinese hamster
Method in brief: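 IdlA[mSR-BI] cells (CHO overexpressing mouse SR-BI) incubated with compound for 24 h; cellular ATP levels read by CellTiter-Glo luminescence.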

[8] = Plasma protein binding in human at 5 uM after 5 hrs by equilibrium dialysis; type: ADME, cell-free; conditions: read-out: PPB (converted); method in brief: as §3
L-type calcium channel = L-type calcium channel (Homo sapiens, UniProt O60840+Q01668+Q13698+Q13936); experiment: Inhibition of L-type calcium channel (unknown origin) at 10 uM
[9] = Stability in mouse plasma assessed as compound remaining at 5 uM after 5 hrs by UPLC-MS analysis; type: ADME, cell-free; conditions: read-out: Stability; method in brief: as §5
[10] = Stability in human liver microsomes assessed as compound remaining at 1 uM after 1 hr by UHPLC-MS analysis; type: ADME; conditions: read-out: Stability; method in brief: as §4
[11] = target: T2, Scavenger receptor class B member 1 (Mus musculus); experiment: Inhibition of mouse SR-B1 overexpressed in CHO cells assessed as inhibition of transfer of the fluorescent lipid DiI from HDL particles to cells at 1 uM after 3 hrs; type: cell-based
[12] = target: T1, Scavenger receptor class B member 1; experiment: Inhibition of mouse SR-B1 overexpressed in CHO cells assessed as inhibition of transfer of the fluorescent lipid DiI from HDL particles to cells after 3 hrs; type: cell-based
Method in brief: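 Primary assay: uptake of fluorescent lipid DiI from DiI-labeled HDL particles into IdlA[mSR-BI] cells, i.e. CHO cells overexpressing mouse SR-BI. Read-out is cell-associated DiI fluorescence. Compounds that quenched DiI-HDL fluorescence in a dose-dependent manner were excluded by counterscreen. 1 μM BLT-1 served as positive control.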

[13] = target: T2, Scavenger receptor class B member 1 (Mus musculus); experiment: as §1; type: cell-based; method in brief: as §2

Structure (SMILES): CC(C)NC(=O)Nc1ccc2c(c1)C(=O)N([C@H](C)CO)C[C@@H](C)[C@H](CN(C)S(=O)(=O)c1ccc(Cl)cc1)O2
- solubility at 24 h [2]: 79 µM (≈ 44.8 µg/mL)
- inhibition [3]: inactive
- fraction unbound at 5 h, 5 µM [4]: 0.053
- remaining at 1 h, 1 µM [5]: 25%
- remaining at 5 h, 5 µM [6]: > 99%
- pEC50 [7]: 6.40
- Activity (CHO): Non-toxic
- fraction unbound at 5 h, 5 µM [8]: 0.055
- pIC50 [1]: 6.60
- inhibition at 10 µM (L-type calcium channel): 19%
- remaining at 5 h, 5 µM [9]: > 99%
- remaining at 1 h, 1 µM [10]: 10%

Structure (SMILES): C[C@H](C(=O)NC1CCCC1)N(C(=O)Cn1nnc(-c2ccc3c(c2)OCO3)n1)C1CCCCC1
- pIC50 [1]: 8.30

Structure (SMILES): CCCCCCC1CCC/C1=N\NC(N)=S (stereo not drawn)
- inhibition [11]: > 70%

Structure (SMILES): COCC(=O)n1ccc2cc(-c3csc(NC(=O)c4cc(OC)cc(OC)c4)n3)ccc21
- solubility at 24 h [2]: 0.57 µM (≈ 0.257 µg/mL)
- inhibition [13]: Active

Now from value to molecule, other results behind:

- pIC50 [1]: 6.11
Structure (SMILES): COc1c(NC(=O)C(=O)c2ccc(OCCN3CCOCC3)c3ccccc23)cc(C(C)(C)C)cc1NS(C)(=O)=O [ITX-5061]

- solubility [2]: 0.1 µM (≈ 0.0653 µg/mL)
- pIC50 [12]: 6.74
Structure (SMILES): C[C@@H]1CN([C@H](C)CO)C(=O)c2cc(NC(=O)Cc3cn(C)c4ccccc34)ccc2O[C@H]1CN(C)S(=O)(=O)c1ccc(Cl)cc1
- Activity (CHO): Non-toxic

- solubility [2]: 79 µM (≈ 49.2 µg/mL)
- pIC50 [12]: 5.19
Structure (SMILES): C[C@@H]1CN([C@H](C)CO)C(=O)c2cc(NC(=O)Cc3cn(C)c4ccccc34)ccc2O[C@H]1CN(C)S(=O)(=O)c1cn(C)cn1
- Activity (CHO): Non-toxic
